Our source for the Activity, inhibition and Ratio IC50 values is ChEMBL document CHEMBL2010703, “Synthesis and structure-activity relationship studies of 3-biaryl-8-oxabicyclo[3.2.1]octane-2-carboxylic acid methyl esters” (Bioorg Med Chem, 2012).

A value given as a limit tells only on which side of the number the result lay.

For one experiment, the species on record is Macaca mulatta. The experiment can be described thus: Binding affinity to rhesus monkey DAT. A digest of the protocol:
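Monkey striatal tissue; each compound tested 2–5 times. Competition binding used a fixed radioligand concentration against a range of test-drug concentrations.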

Experiment [1] deals with Sodium-dependent dopamine transporter (Homo sapiens) (UniProt Q01959). Nature of the experiment: Displacement of [3H]WIN 35,428 from human dopamine active transporter. A digest of the protocol:
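A fixed radioligand concentration was run against a range of test-drug concentrations, and IC50 was read. Racemic compounds. Values are means of two or more independent experiments, each in triplicate.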
For orientation: In a radioligand displacement assay an active substance lowers the binding of a labelled ligand.

The species entered for a further experiment is Homo sapiens. The experiment can be described thus: Selectivity ratio of IC50 for human DAT to IC50 for human SERT.

Chain of Sodium-dependent dopamine transporter (Homo sapiens) (Q01959 whole entry): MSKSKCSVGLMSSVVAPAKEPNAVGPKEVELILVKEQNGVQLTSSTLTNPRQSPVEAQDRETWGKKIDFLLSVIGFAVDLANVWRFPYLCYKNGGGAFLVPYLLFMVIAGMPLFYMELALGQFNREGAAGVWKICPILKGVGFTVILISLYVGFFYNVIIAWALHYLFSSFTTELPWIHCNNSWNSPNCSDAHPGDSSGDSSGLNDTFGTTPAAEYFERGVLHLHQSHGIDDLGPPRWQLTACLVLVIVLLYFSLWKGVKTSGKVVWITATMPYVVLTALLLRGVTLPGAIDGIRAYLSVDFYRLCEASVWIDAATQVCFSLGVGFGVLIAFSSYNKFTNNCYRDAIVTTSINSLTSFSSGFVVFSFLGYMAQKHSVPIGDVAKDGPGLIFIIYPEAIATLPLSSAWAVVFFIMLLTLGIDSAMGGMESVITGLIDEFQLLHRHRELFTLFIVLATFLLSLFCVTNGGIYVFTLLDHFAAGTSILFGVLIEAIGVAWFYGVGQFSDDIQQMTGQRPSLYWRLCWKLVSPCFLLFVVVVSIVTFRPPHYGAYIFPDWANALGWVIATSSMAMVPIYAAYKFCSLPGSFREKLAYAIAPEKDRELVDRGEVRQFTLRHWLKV

`COC(=O)[C@H]1[C@@H](c2ccc(F)cc2)C[C@@H]2CC[C@H]1N2C` came in with an Activity in the experiment listed under Macaca mulatta of 12.9 nM.
Take `COC(=O)[C@@H]1C2CCC(C[C@@H]1c1cc3ccccc3[nH]1)O2` (mixture of isomers): the inhibition entry in experiment [1] was “Dose-dependent effect”. In the experiment listed under Homo sapiens, the Ratio IC50 stood at 0.2.
On to `COC(=O)[C@@H]1C2CCC(C[C@@H]1c1ccc(-c3cccn3C)cc1)O2` (mixture of isomers), for which the inhibition entry in experiment [1] is “Dose-dependent effect”. In addition, the Ratio IC50 in the experiment filed under Homo sapiens is greater than 2.
Taken in the same sequence, the figures for `COC(=O)[C@@H]1C2CCC(C[C@@H]1c1ccc(-c3ccco3)cc1)O2` (mixture of isomers) were “Dose-dependent effect” and 2.
As to `COC(=O)[C@@H]1C2CCC(C[C@H]1c1cc3ccccc3s1)O2` (mixture of isomers), the inhibition entry in experiment [1] was “Dose-dependent effect”.
Regarding `COC(=O)[C@@H]1C2CCC(C[C@H]1c1ccc(-c3cccn3C)cc1)O2` (mixture of isomers), in experiment [1], the inhibition entry is “Dose-dependent effect”. The Ratio IC50 in the experiment listed under Homo sapiens is greater than 2.5.
`COC(=O)[C@@H]1C2CCC(C[C@H]1c1ccc(-c3ccco3)cc1)O2` (mixture of isomers): the inhibition entry in experiment [1] is “Dose-dependent effect”. In the experiment filed under Homo sapiens, the Ratio IC50 turned out to be 4.
Taken in the same sequence, the figures for `COC(=O)[C@@H]1C2CCC(C[C@H]1c1ccc(-c3cccs3)cc1)O2` (mixture of isomers) were “Dose-dependent effect” and 10.
For `COC(=O)[C@@H]1C2CCC(C[C@H]1c1ccc(-c3nccs3)cc1)O2` (mixture of isomers), the inhibition entry in experiment [1] was “Dose-dependent effect”. Besides, in the experiment listed under Homo sapiens, the Ratio IC50 was greater than 7.
For `COC(=O)[C@@H]1C2CCC(C[C@H]1c1cccs1)O2` (mixture of isomers), in that order: “Dose-dependent effect” and 1.
Take `COC(=O)[C@H]1C2CCC(C[C@@H]1c1cc3ccccc3[nH]1)O2` (mixture of isomers): the inhibition result in experiment [1] was “Dose-dependent effect”. In addition, the Ratio IC50 in the experiment filed under Homo sapiens is 0.4.
For the compound `COC(=O)[C@H]1C2CCC(C[C@@H]1c1cc3ccccc3s1)O2` (mixture of isomers), in experiment [1], the inhibition result is “Dose-dependent effect”.
For `COC(=O)[C@H]1C2CCC(C[C@@H]1c1cccs1)O2` (mixture of isomers), the inhibition result in experiment [1] was “Dose-dependent effect”. Moreover, the Ratio IC50 in the experiment listed under Homo sapiens is 1.
Regarding `COC(=O)[C@H]1C2CCC(C[C@H]1c1cc3ccccc3[nH]1)O2` (mixture of isomers), in experiment [1], the inhibition result is “Dose-dependent effect”. Besides, the Ratio IC50 in the experiment listed under Homo sapiens is less than 0.3.
Taken in the same sequence, the figures for `COC(=O)[C@H]1C2CCC(C[C@H]1c1cc3ccccc3o1)O2` (mixture of isomers) were “Dose-dependent effect” and less than 0.04.
`COC(=O)[C@H]1C2CCC(C[C@H]1c1ccc(-c3ccccc3)o1)O2` (mixture of isomers): in experiment [1], the inhibition result is “Dose-dependent effect”. Besides, the Ratio IC50 in the experiment listed under Homo sapiens was less than 2.
Taken in the same sequence, the figures for `COC(=O)[C@H]1C2CCC(C[C@H]1c1cccc(-c3nccs3)c1)O2` (mixture of isomers) were “Dose-dependent effect” and 1.
For `COC(=O)C1=C(c2cc3ccccc3o2)CC2CCC1O2` (racemic), the inhibition result in experiment [1] is “Dose-dependent effect”. Besides, the Ratio IC50 in the experiment filed under Homo sapiens was less than 0.1.
`COC(=O)C1=C(c2cc3ccccc3s2)CC2CCC1O2` (racemic): the inhibition result in experiment [1] was “Dose-dependent effect”. Moreover, the Ratio IC50 in the experiment filed under Homo sapiens is less than 0.004.
Taken in the same sequence, the figures for `COC(=O)C1=C(c2ccc(-c3ccccc3)n2C)CC2CCC1O2` (racemic) were “Dose-dependent effect” and 1.
On to `COC(=O)C1=C(c2ccc(-c3ccccc3)o2)C[C@@H]2CC[C@H]1O2` (racemic), for which the inhibition entry in experiment [1] was “Dose-dependent effect”. In addition, the Ratio IC50 in the experiment listed under Homo sapiens came out at 1.
Turning to `COC(=O)C1=C(c2ccc(-c3ccccc3)s2)CC2CCC1O2` (racemic), the inhibition entry in experiment [1] is “Dose-dependent effect”. Moreover, in the experiment filed under Homo sapiens, the Ratio IC50 stood at 1.
For `COC(=O)C1=C(c2cccc(-c3cccn3C)c2)CC2CCC1O2` (racemic), in that order: “Dose-dependent effect” and greater than 14.
For `COC(=O)C1=C(c2ccco2)C[C@@H]2CC[C@H]1O2` (racemic), in that order: “Dose-dependent effect” and 1.
For `COC(=O)C1=C(c2cccs2)C[C@@H]2CC[C@H]1O2` (racemic), in that order: “Dose-dependent effect” and 1.
`O=C1C2=C(CC3CCC2O3)c2cc3ccccc3n21` (racemic): the inhibition result in experiment [1] is “Dose-dependent effect”. Moreover, in the experiment filed under Homo sapiens, the Ratio IC50 stood at 1.
